Experimental data from ChEMBL document CHEMBL4689842, “EUbOPEN Chemogenomics Library wave 1” (2021).
“And” between values parts separate entries of the source, which are not always exact repeats. Identical values can stand only once.

Tested on: U2OS
Assay: Multiplex assay against U2OS
Type: toxicity, cell-based
Details: human
Procedure, shortened: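 Hoechst33342, BioTracker Green Microtubule Cytoskeleton Dye, MitoTracker Red and Annexin V Alexa Fluor 680 were added to live cells at seeding, and imaging on a CQ1 microscope at 37°C and 5% CO2 followed compound addition. Gating by CellPathfinder machine learning separated cells into Hoechst high-intensity objects or normal cells, then normal cells into healthy, pyknosed or fragmented nuclei, then pyknosed cells into mitotic or apoptotic. Per cents of healthy-nucleus cells are reported for the tubulin, mitochondrial-mass and membrane-permeability phenotypes.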

[1] = 12 h, 1 µM, compound concentration 1 uM, replicate 1
[2] = 12 h, 1 µM, compound concentration 1 uM, replicate 2
[3] = 12 h, 10 µM, compound concentration 10 uM, replicate 1
[4] = 12 h, 10 µM, compound concentration 10 uM, replicate 2
[5] = 24 h, 1 µM, compound concentration 1 uM, replicate 1
[6] = 24 h, 1 µM, compound concentration 1 uM, replicate 2
[7] = 24 h, 10 µM, compound concentration 10 uM, replicate 1
[8] = 24 h, 10 µM, compound concentration 10 uM, replicate 2

Cc1ccc2nc(NCCN)c3ncc(C)n3c2c1.O=C(O)C(F)(F)F.O=C(O)C(F)(F)F
Population Apoptotic (%) [1]: 29% | Population Fragmented Nuclei (%) [1]: 6% | Population Healthy Nuclei (%) [1]: 83% | Population Hoechst High Intensity Objects (%) [1]: 1% | Population Membrane Permeable-Phenotype (%) [1]: 6% | Population Mitochondria Different-Phenotype (%) [1]: 17% | Population Mitotic Cells (%) [1]: 70% | Population Normal (%) [1]: 98% | Population Pyknosed Nuclei (%) [1]: 10% | Population Tubulin-Different-Phenotype (%) [1]: 27% | Total Cell Count [1]: 235 | Population Apoptotic (%) [2]: 4% | Population Fragmented Nuclei (%) [2]: 8% | Population Healthy Nuclei (%) [2]: 75% | Population Hoechst High Intensity Objects (%) [2]: 13% | Population Mitotic Cells (%) [2]: 95% | Population Normal (%) [2]: 86% | Population Pyknosed Nuclei (%) [2]: 16% | Population Tubulin-Different-Phenotype (%) [2]: 17% | Total Cell Count [2]: 151 | Population Apoptotic (%) [3]: 28% | Population Fragmented Nuclei (%) [3]: 17% | Population Healthy Nuclei (%) [3]: 65% | Population Hoechst High Intensity Objects (%) [3]: 8% | Population Membrane Permeable-Phenotype (%) [3]: 17% | Population Mitochondria Different-Phenotype (%) [3]: 11% | Population Mitotic Cells (%) [3]: 71% | Population Normal (%) [3]: 91% | Population Pyknosed Nuclei (%) [3]: 17% | Population Tubulin-Different-Phenotype (%) [3]: 17% | Total Cell Count [3]: 132 | Population Apoptotic (%) [4]: 50% | Population Fragmented Nuclei (%) [4]: 27% | Population Healthy Nuclei (%) [4]: 53% | Population Hoechst High Intensity Objects (%) [4]: 12% | Population Membrane Permeable-Phenotype (%) [4]: 15% | Population Mitochondria Different-Phenotype (%) [4]: 13% | Population Mitotic Cells (%) [4]: 50% | Population Normal (%) [4]: 87% | Population Pyknosed Nuclei (%) [4]: 18% | Population Tubulin-Different-Phenotype (%) [4]: 22% | Total Cell Count [4]: 123 | Population Apoptotic (%) [5]: 33% | Population Fragmented Nuclei (%) [5]: 2% | Population Healthy Nuclei (%) [5]: 93% | Population Hoechst High Intensity Objects (%) [5]: 1% | Population Membrane Permeable-Phenotype (%) [5]: 7% | Population Mitochondria Different-Phenotype (%) [5]: 19% | Population Mitotic Cells (%) [5]: 66% | Population Normal (%) [5]: 98% | Population Pyknosed Nuclei (%) [5]: 3% | Population Tubulin-Different-Phenotype (%) [5]: 31% | Total Cell Count [5]: 309 | Population Apoptotic (%) [6]: 18% | Population Fragmented Nuclei (%) [6]: 6% | Population Healthy Nuclei (%) [6]: 84% | Population Hoechst High Intensity Objects (%) [6]: 8% | Population Mitochondria Different-Phenotype (%) [6]: 32% | Population Mitotic Cells (%) [6]: 81% | Population Normal (%) [6]: 91% | Population Pyknosed Nuclei (%) [6]: 9% | Population Tubulin-Different-Phenotype (%) [6]: 20% | Total Cell Count [6]: 192 | Population Apoptotic (%) [7]: 76% | Population Fragmented Nuclei (%) [7]: 27% | Population Healthy Nuclei (%) [7]: 30% | Population Hoechst High Intensity Objects (%) [7]: 8% | Population Membrane Permeable-Phenotype (%) [7]: 32% | Population Mitochondria Different-Phenotype (%) [7]: 26% | Population Mitotic Cells (%) [7]: 23% | Population Normal (%) [7]: 91% | Population Pyknosed Nuclei (%) [7]: 41% | Population Tubulin-Different-Phenotype (%) [7]: 32% | Total Cell Count [7]: 123 | Population Apoptotic (%) [8]: 61% | Population Fragmented Nuclei (%) [8]: 29% | Population Healthy Nuclei (%) [8]: 36% | Population Hoechst High Intensity Objects (%) [8]: 14% | Population Membrane Permeable-Phenotype (%) [8]: 24% | Population Mitochondria Different-Phenotype (%) [8]: 42% | Population Mitotic Cells (%) [8]: 38% | Population Normal (%) [8]: 85% | Population Pyknosed Nuclei (%) [8]: 34% | Population Tubulin-Different-Phenotype (%) [8]: 30% | Total Cell Count [8]: 106

CCN(CC)S(=O)(=O)Nc1cccc(-c2ccc3c(NC(=O)C4CC4)n[nH]c3c2)c1
Population Apoptotic (%) [3]: 45% and 28% | Population Fragmented Nuclei (%) [3]: 7% and 4% | Population Healthy Nuclei (%) [3]: 83% and 87% | Population Hoechst High Intensity Objects (%) [3]: 2% and 3% | Population Membrane Permeable-Phenotype (%) [3]: 16% and 7% | Population Mitochondria Different-Phenotype (%) [3]: 10% and 26% | Population Mitotic Cells (%) [3]: 55% and 71% | Population Normal (%) [3]: 97% and 96% | Population Pyknosed Nuclei (%) [3]: 9% and 8% | Population Tubulin-Different-Phenotype (%) [3]: 8% and 17% | Total Cell Count [3]: 177 and 289 | Population Apoptotic (%) [4]: 0% and 16% | Population Fragmented Nuclei (%) [4]: 9% and 8% | Population Healthy Nuclei (%) [4]: 80% and 85% | Population Hoechst High Intensity Objects (%) [4]: 5% and 14% | Population Mitotic Cells (%) [4]: 100% and 83% | Population Normal (%) [4]: 94% and 85% | Population Pyknosed Nuclei (%) [4]: 10% and 5% | Population Tubulin-Different-Phenotype (%) [4]: 20% and 13% | Total Cell Count [4]: 120 and 259 | Population Apoptotic (%) [7]: 21% | Population Healthy Nuclei (%) [7]: 70% and 92% | Population Hoechst High Intensity Objects (%) [7]: 3% and 2% | Population Mitochondria Different-Phenotype (%) [7]: 13% and 26% | Population Mitotic Cells (%) [7]: 78% | Population Normal (%) [7]: 96% and 97% | Population Pyknosed Nuclei (%) [7]: 21% | Total Cell Count [7]: 241 and 253 | Population Apoptotic (%) [8]: 20% and 28% | Population Fragmented Nuclei (%) [8]: 13% and 6% | Population Healthy Nuclei (%) [8]: 68% and 87% | Population Hoechst High Intensity Objects (%) [8]: 6% and 8% | Population Membrane Permeable-Phenotype (%) [8]: 18% and 6% | Population Mitochondria Different-Phenotype (%) [8]: 17% and 29% | Population Mitotic Cells (%) [8]: 79% and 71% | Population Normal (%) [8]: 93% and 91% | Population Tubulin-Different-Phenotype (%) [8]: 22% | Total Cell Count [8]: 134 and 195
